In ChEMBL document CHEMBL3351391, “Bioactive dihydronaphthoquinone derivatives from Fusarium solani” (J Nat Prod, 2014):
Active and inactive are the calls of the source. The calls are words filed in the database; no cut-off is given here.

Tests used:
HeLa [1] = experiment: Cytotoxicity against human HeLa cells assessed as reduction in cell viability at 10 to 30 uM in presence of 10 mM NAC after 48 hrs by WST8 assay; assay type: functional, cell-based
How it was run: (§1)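 HeLa cells were exposed to 0–30 μM agent for 48 h, with or without 10 mM N-acetylcysteine as ROS scavenger. Viability was then read by WST-8 (tetrazolium reduction, absorbance 450 nm). Data are mean ± SD, n = 3.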

[2] = Cytotoxicity against human HuH7 cells after 48 hrs by WST8 assay; assay type: functional, cell-based; details: Huh-7, 48 h
How it was run: (§2)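 WST-8 viability after 48 h exposure to a concentration series. Plating was 1 × 10^4 or 5 × 10^3 cells per well. HeLa and HuH-7 were grown in DMEM and HCT116 in RPMI 1640, each with 10% FBS. HUVEC were grown in endothelial cell growth medium. Kit reagent was added for 30–180 min at 37 °C, then absorbance was read at 450 nm. Doxorubicin was the positive control.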

HUVEC = experiment: Cytotoxicity against HUVEC cells after 48 hrs by WST8 assay; assay type: functional, cell-based; details: Homo sapiens; how it was run: as §2
HeLa [3] = experiment: Cytotoxicity against human HeLa cells after 48 hrs by WST8 assay; assay type: functional, cell-based; how it was run: as §2
HeLa [4] = experiment: Induction of ROS generation in human HeLa cells at 1 uM after 3 hrs by CM-H2DCFDA dye based assay; assay type: functional, cell-based
How it was run: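 HeLa cells were treated with agent over 0–10 μM; the methods give 1 h and the figure legend gives 3 h. Cells were then loaded with 10 μM CM-H2DCFDA for 20 min at 37 °C and washed. DCF fluorescence was read on a plate reader at ex 490/em 535 nm, n = 3.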

HeLa [5] = experiment: Induction of apoptosis in human HeLa cells assessed as DNA fragmentation at 4 uM after 48 hrs by TUNEL assay; assay type: functional, cell-based
How it was run: (§3)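 HeLa cells were plated at 2.5 × 10^4 per chamber-slide well and exposed for 48 h at 37 °C. Doses were 4.0 μM test agent or 0.2 μM doxorubicin (positive control). DNA fragmentation was detected by TUNEL (ApopTag Red) under fluorescence microscopy. Apoptotic cells were counted among ≥200 cells per condition, as mean ± SD of three independent experiments.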

[6] = Cytotoxicity against human HCT116 cells after 48 hrs by WST8 assay; assay type: functional, cell-based; details: HCT-116, 48 h; how it was run: as §2
HeLa [7] = experiment: Induction of cell death in human HeLa cells at 10 uM after 1 hr
HeLa [8] = experiment: Cytotoxicity against human HeLa cells assessed as reduction in cell viability in presence of 10 mM NAC after 48 hrs by WST8 assay; assay type: functional, cell-based; how it was run: as §1
HeLa [9] = experiment: Induction of ROS generation in human HeLa cells at 10 to 60 uM after 3 hrs by CM-H2DCFDA dye based assay; assay type: functional, cell-based
HeLa [10] = experiment: Induction of apoptosis in human HeLa cells assessed as DNA fragmentation at 0.2 uM after 48 hrs by TUNEL assay; assay type: functional, cell-based; how it was run: as §3

SMILES | Activity (HeLa [1]) | IC50 [2] [µM] | IC50 (HUVEC) [µM] | IC50 (HeLa [3]) [µM] | Activity (HeLa [4]) | Activity (HeLa [5]) | IC50 [6] [µM] | Activity (HeLa [7]) | Activity (HeLa [8]) | Activity (HeLa [9]) | Activity (HeLa [10])
CC(=O)Cc1c(C)c(O)c2c(c1O)C(=O)CCC2=O | inactive | 1.9 | 1.8 | 4 | Active | Active | 1.1 | Active |  |  | 
CC/C(=C(\c1ccccc1)c1ccc(OCCN(C)C)cc1)c1ccccc1 |  |  |  |  |  |  |  |  | Active |  | 
COc1cc(O)c2c(c1O)[C@H](O)[C@@H]1C[C@](C)(O)OC[C@@H]1C2=O |  | 27 | 13.1 | > 30 |  |  | > 30 |  |  |  | 
COc1cc(O)c2c(c1O)C(=O)[C@@H](CC(C)=O)[C@H](C)C2=O |  | 10.8 | 7.7 | 7.9 |  |  | 15.4 |  |  |  | 
CC(=O)Cc1c(C)c(O)c2c(c1O)C(=O)CCC2O (stereo unspecified) |  | > 30 | 5.8 | > 30 |  |  | > 30 |  |  |  | 
CC1=CC(=O)c2ccccc2C1=O |  |  |  |  |  |  |  |  |  | Active | 
COc1cccc2c1C(=O)c1c(O)c3c(c(O)c1C2=O)C[C@@](O)(C(=O)CO)C[C@@H]3O[C@H]1C[C@H](N)[C@H](O)[C@H](C)O1 [DOXORUBICIN] |  | 0.22 | 0.4 | 0.22 |  |  | 0.25 |  |  |  | Active
COC1=CC(=O)c2c(O)c(C)c(CC(C)=O)c(O)c2C1=O [JAVANICIN] |  | 6.7 | 2.3 | 9 |  |  | 5.5 |  |  |  | 
